Results as given in ChEMBL document CHEMBL3259704, “Second generation steroidal 4-aminoquinolines are potent, dual-target inhibitors of the botulinum neurotoxin serotype A metalloprotease and P. falciparum malaria” (J Med Chem, 2014).

How the values were obtained:
[1] = Selectivity index, ratio of IC50 for human HepG2 cells to IC50 for CQ, MFQ-susceptible Plasmodium falciparum D6 clone Sierra 1/UNC isolate; assay type: toxicity, cell-based; settings: read-out: Ratio IC50
[2] = Selectivity index, ratio of IC50 for human HepG2 cells to IC50 for CQ-resistant, MFQ-susceptible Plasmodium falciparum W2 clone Indochina 1 isolate; assay type: toxicity, cell-based; settings: read-out: Ratio IC50
Plasmodium falciparum [3] = test: Antimalarial activity against CQ-resistant, MFQ-susceptible Plasmodium falciparum W2 clone Indochina 1 isolate assessed as inhibition of parasite proliferation by MSF assay; assay type: functional, organism-based
How it was run: (§1)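 SYBR Green I fluorescence (MSF) microtiter drug-sensitivity assay: malarial DNA content is the measure of in vitro parasite proliferation. Resistance index is the IC90 ratio of the resistant strain to D6.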

Plasmodium falciparum [4] = test: Antimalarial activity against CQ, MFQ-resistant Plasmodium falciparum TM91C235 clone Southeast asian isolate assessed as inhibition of parasite proliferation by MSF assay; assay type: functional, organism-based; how it was run: as §1
Plasmodium falciparum [5] = test: Antimalarial activity against CQ, MFQ-susceptible Plasmodium falciparum D6 clone Sierra 1/UNC isolate assessed as inhibition of parasite proliferation by MSF assay; assay type: functional, organism-based; how it was run: as §1
Plasmodium falciparum [6] = test: Resistance index, ratio of IC90 for CQ-resistant, MFQ-susceptible Plasmodium falciparum W2 clone Indochina 1 isolate to IC90 for CQ, MFQ-susceptible Plasmodium falciparum D6 clone Sierra 1/UNC isolate; assay type: functional; how it was run: as §1
HepG2 = test: Cytotoxicity against human HepG2 cells assessed as cell viability after 48 hrs by MTT assay; assay type: cell-based; settings: HepG2, 48 h
[7] = molecular target: Botulinum neurotoxin type A (Clostridium botulinum) (UniProt P0DPI0); test: Inhibition of Clostridium botulinum recombinant BoNT/A light chain using N-terminal acetylated, C-terminal aminated SNAP-25 (187-203) as substrate at 20 uM by reverse-phase HPLC analysis
How it was run: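 Recombinant BoNT/A LC with SNAP-25 187–203 peptide substrate in 40 mM HEPES–0.05% Tween, pH 7.3, with 0.5 mg/mL BSA and 50 μM excess Zn, at 37 °C. Quenched with TFA; reverse-phase HPLC product/substrate peak areas give percent inhibition, run in duplicate.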

Plasmodium falciparum [8] = test: Resistance index, ratio of IC90 for CQ, MFQ-resistant Plasmodium falciparum TM91C235 clone Southeast asian isolate to IC90 for CQ, MFQ-susceptible Plasmodium falciparum D6 clone Sierra 1/UNC isolate; assay type: functional; how it was run: as §1
[9] = Selectivity index, ratio of IC50 for human HepG2 cells to IC50 for CQ, MFQ-resistant Plasmodium falciparum TM91C235 clone Southeast asian isolate; assay type: toxicity, cell-based; settings: read-out: Ratio IC50
[10] = molecular target: Botulinum neurotoxin type A (Clostridium botulinum, UniProt P0DPI0); test: Inhibition of Clostridium botulinum recombinant BoNT/A light chain using N-terminal acetylated, C-terminal aminated SNAP-25 (187-203) as substrate by reverse-phase HPLC analysis
How it was run: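 Same HPLC LC cleavage assay (pH 7.3 HEPES/Tween, BSA, excess Zn, 37 °C). […] Ki comes from velocity versus substrate at several inhibitor levels, globally fit to a competitive model.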

Liver microsome = test: Half life in human liver microsomes; assay type: ADME; settings: microsomes
[11] = (§2) Half life in mouse liver microsomes; assay type: ADME; settings: liver microsomes
PBMC = test: Cytotoxicity against human PBMC assessed as inhibition of cell survival after 72 hrs; assay type: cell-based
How it was run: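 PBMC from heparinized healthy-donor blood (Histopaque) in RPMI-1640 with 10% FCS and PHA stimulation, 200 000 cells/well, with compounds in DMSO, 72 h at 37 °C, 6% CO2.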

Liver = test: as §2; assay type: ADME; settings: microsomes

Botulinum neurotoxin type A (Clostridium botulinum), sequence (P0DPI0 2-448 limits assumed): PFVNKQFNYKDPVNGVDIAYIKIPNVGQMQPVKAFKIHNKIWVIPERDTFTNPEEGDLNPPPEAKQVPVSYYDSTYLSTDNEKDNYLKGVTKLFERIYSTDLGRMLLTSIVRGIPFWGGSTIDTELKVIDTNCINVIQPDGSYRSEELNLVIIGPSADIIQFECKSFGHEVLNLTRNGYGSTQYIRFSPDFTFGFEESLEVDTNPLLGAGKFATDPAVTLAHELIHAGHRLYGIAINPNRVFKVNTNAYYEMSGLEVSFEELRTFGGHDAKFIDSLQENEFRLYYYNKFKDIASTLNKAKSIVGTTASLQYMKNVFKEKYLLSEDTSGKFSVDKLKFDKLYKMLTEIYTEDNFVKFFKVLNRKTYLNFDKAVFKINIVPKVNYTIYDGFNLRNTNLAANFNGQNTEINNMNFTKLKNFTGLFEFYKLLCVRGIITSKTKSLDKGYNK
Botulinum neurotoxin type A, sequence (P0DPI0 2-448 limits assumed): as above

SMILES | selectivity ratio [1] | selectivity ratio [2] | IC50 (Plasmodium falciparum [3]) [nM] | IC90 (Plasmodium falciparum [3]) [nM] | IC50 (Plasmodium falciparum [4]) [nM] | IC90 (Plasmodium falciparum [4]) [nM] | IC50 (Plasmodium falciparum [5]) [nM] | IC90 (Plasmodium falciparum [5]) [nM] | Ratio (Plasmodium falciparum [6]) | IC50 (HepG2) [nM] | inhibition [7] [%] | Ratio (Plasmodium falciparum [8]) | selectivity ratio [9] | IC50 [10] [nM] | t1/2 (Liver microsome) [min] | half-life [11] [min] | IC50 (PBMC) [nM] | Ki [10] [nM] | t1/2 (Liver) [min]
CC(=O)O[C@H]1C[C@H]2[C@@H]([C@H](OC(C)=O)C[C@@H]3C[C@H](N)CC[C@@]32C)[C@@H]2CC[C@H]([C@H](C)CCCN(C)CCCNc3ccnc4cc(Cl)ccc34)[C@@]12C | 44 | 45 | 110 | 153 | 100 | 128 | 112 | 150 | 1.02 | 4970 | 81.4 | 0.85 | 50 | 1130 | – | – | – | – | –
CC(=O)O[C@H]1C[C@H]2[C@@H]([C@H](OC(C)=O)C[C@@H]3C[C@H](NS(C)(=O)=O)CC[C@@]32C)[C@@H]2CC[C@H]([C@H](C)CCCNCCNc3ccnc4cc(Cl)ccc34)[C@@]12C | 301 | 131 | 44.6 | 71.1 | 26.4 | 45.6 | 19.4 | 53 | 1.34 | 5850 | 74.4 | 0.86 | 222 | 5090 | – | – | – | – | –
CC(=O)O[C@H]1C[C@H]2[C@@H]([C@H](OC(C)=O)C[C@@H]3C[C@H](N(C)C)CC[C@@]32C)[C@@H]2CC[C@H]([C@H](C)CCCN(C)CCNc3ccnc4cc(Cl)ccc34)[C@@]12C | 3920 | 6820 | 1.35 | 1.35 | 2.9 | 3.32 | 2.35 | 2.63 | 0.51 | 9210 | 85.5 | 1.26 | 3180 | 2270 | 27 | 60 | 2520 | – | –
CC(=O)O[C@H]1C[C@H]2[C@@H]([C@H](OC(C)=O)C[C@@H]3C[C@H](N(C)C)CC[C@@]32C)[C@@H]2CC[C@H]([C@H](C)CCCNCCCNc3ccnc4cc(Cl)ccc34)[C@@]12C | 137 | 382 | 36.1 | 81.1 | 88.7 | 165 | 101 | 139 | 0.58 | 13800 | 92.6 | 1.19 | 156 | 1340 | – | – | 7840 | – | –
CC(=O)O[C@H]1C[C@H]2[C@@H]([C@H](OC(C)=O)C[C@@H]3C[C@H](NS(C)(=O)=O)CC[C@@]32C)[C@@H]2CC[C@H]([C@H](C)CCCN(C)CCCNc3ccnc4cc(Cl)ccc34)[C@@]12C | 89 | 93 | 30.5 | 54.7 | 20.3 | 28.6 | 31.7 | 55.9 | 0.98 | 2830 | 55.6 | 0.51 | 139 | 8210 | 11 | 60 | – | – | –
CC(=O)O[C@@H]1CC[C@@]2(C)[C@@H](C1)C[C@@H](OC(C)=O)[C@@H]1[C@@H]2C[C@H](OC(C)=O)[C@]2(C)[C@@H]([C@H](C)CCCN(C)CCCNc3ccnc4cc(Cl)ccc34)CC[C@@H]12 | 229 | 134 | 11.8 | 16.9 | 22.3 | 47.3 | 6.91 | 10.5 | 1.61 | 1580 | 61.1 | 4.52 | 71 | 4480 | – | – | – | 7690 | –
CC(=O)O[C@H]1C[C@H]2[C@@H]([C@H](OC(C)=O)C[C@@H]3C[C@H](NC(=O)OC(C)(C)C)CC[C@@]32C)[C@@H]2CC[C@H]([C@H](C)CCCNCCNc3ccnc4cc(Cl)ccc34)[C@@]12C | 531 | 1740 | 7.34 | 12.3 | 27.6 | 51.9 | 24.1 | 29.5 | 0.42 | 12800 | 67.4 | 1.76 | 464 | 4900 | – | – | – | – | –
CC(=O)N[C@@H]1CC[C@@]2(C)[C@@H](C1)C[C@@H](OC(C)=O)[C@@H]1[C@@H]2C[C@H](OC(C)=O)[C@]2(C)[C@@H]([C@H](C)CCCNCCCNc3ccnc4cc(Cl)ccc34)CC[C@@H]12 | 114 | 55 | 26.4 | 35.8 | 28.1 | 39.9 | 12.8 | 36.5 | 0.98 | 1450 | 77.3 | 1.09 | 51 | 4920 | – | – | – | – | –
CC(=O)O[C@@H]1CC[C@@]2(C)[C@@H](C1)C[C@@H](OC(C)=O)[C@@H]1[C@@H]2C[C@H](OC(C)=O)[C@]2(C)[C@@H]([C@H](C)CCCN(C)CCNc3ccnc4cc(Cl)ccc34)CC[C@@H]12 | 242 | 98 | 18.6 | 38.6 | 23 | 32.9 | 7.47 | 19.1 | 2.03 | 1810 | 33.3 | 1.73 | 79 | – | – | – | – | 34500 | –
CC(=O)O[C@H]1C[C@H]2[C@@H]([C@H](OC(C)=O)C[C@@H]3C[C@H](O)CC[C@@]32C)[C@@H]2CC[C@H]([C@H](C)CCCNCCCNc3ccnc4cc(Cl)ccc34)[C@@]12C | 115 | 84 | 12.8 | 18.8 | 11.9 | 30.3 | 9.3 | 16.5 | 1.14 | 1070 | 69.9 | 1.84 | 90 | 5180 | 8 | 60 | – | – | –
CC(=O)O[C@H]1C[C@H]2[C@@H]([C@H](OC(C)=O)C[C@@H]3C[C@H](NS(C)(=O)=O)CC[C@@]32C)[C@@H]2CC[C@H]([C@H](C)CCCN(C)CCNc3ccnc4cc(Cl)ccc34)[C@@]12C | 2710 | 1190 | 12.1 | 16.8 | 6.59 | 12.6 | 5.35 | 10.2 | 1.65 | 14500 | 33.8 | 1.24 | 2200 | 25000 | 14 | – | – | – | 47
CC(=O)O[C@H]1C[C@H]2[C@@H]([C@H](OC(C)=O)C[C@@H]3C[C@H](NS(C)(=O)=O)CC[C@@]32C)[C@@H]2CC[C@H]([C@H](C)CCCNCCCNc3ccnc4cc(Cl)ccc34)[C@@]12C | 119 | 130 | 34.4 | 96.4 | 30.3 | 56.2 | 37.5 | 74.7 | 1.29 | 4460 | 72.9 | 0.75 | 147 | 3250 | 11 | – | – | – | 47
CC(=O)O[C@H]1C[C@H]2[C@@H]([C@H](OC(C)=O)C[C@@H]3C[C@H](N)CC[C@@]32C)[C@@H]2CC[C@H]([C@H](C)CCCNCCCNc3ccnc4cc(Cl)ccc34)[C@@]12C | 75 | 54 | 195 | 282 | 243 | 347 | 138 | 234 | 1.21 | 10400 | 84.8 | 1.49 | 43 | 1040 | – | – | – | 3450 | –
